Data reported in ChEMBL document CHEMBL4052792, “3-Hydroxykynurenine, a Tryptophan Metabolite Generated during the Infection, Is Active Against Trypanosoma cruzi” (ACS Med Chem Lett, 2017).
Activity calls are given as the source filed them. The calls are words filed in the database; no cut-off is given here.

Tests used:
[1] = Induction of apoptosis in BALB/C mouse BMDM assessed as cells with hypodiploid DNA content at 4000 uM after 24 hrs by FITC/propidium iodide staining based flow cytometric analysis (reference value: 29.9%); format: functional
Trypanosoma cruzi [2] = assay: Ratio of IC50 for Trypanosoma cruzi Tulahuen trypomastigotes infected in BALB/C mouse bone marrow derived macrophages to IC50 for Trypanosoma cruzi Tulahuen amastigotes infected in BALB/C mouse bone marrow derived macrophages; format: functional
Trypanosoma cruzi [3] = assay: Trypanocidal activity against Trypanosoma cruzi Tulahuen amastigotes infected in BALB/C mouse bone marrow derived macrophages assessed as decrease in parasite infected macrophages at 200 uM after 72 hrs by immunofluorescence assay; format: functional
Summary of the method: (§1)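 Macrophages were infected with trypomastigotes and treated with 3-HK for 24 h. Immunofluorescence counts were made at 72 h post-infection. Intracellular parasites per 200 cells were expressed relative to medium-treated cultures, and infected cells were counted among 200 macrophages. Data are means ± SD of four independent experiments.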

Trypanosoma cruzi [4] = assay: Trypanocidal activity against Trypanosoma cruzi Tulahuen amastigotes infected in BALB/C mouse bone marrow derived macrophages assessed as reduction intracellular parasite growth after 24 hrs by immunofluorescence assay; format: functional, cell-based; summary of the method: as §1
Trypanosoma cruzi [5] = assay: Induction of mitochondrial membrane depolarization in Trypanosoma cruzi Tulahuen trypomastigotes at 8000 uM after 24 hrs by Rh123/propidium iodide staining-based flow cytometric analysis (reference value: 3.25 +/- 1.66%); format: functional
Summary of the method: (§2)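 Trypomastigotes were treated with 3-HK for 24 h at 37 °C, then incubated with PI plus Rh123. Rh123 fluorescence was read by flow cytometry in PI-negative (live) parasites. The depolarized fraction was taken as the low-fluorescence M2 population. Index of variation = (treated median − control median)/control median. Three experiments were run.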

[6] = Induction of apoptosis in BALB/C mouse BMDM assessed as cells with hypodiploid DNA content at 20 uM after 24 hrs by FITC/propidium iodide staining based flow cytometric analysis (reference value: 29.9%); format: functional
Trypanosoma cruzi [7] = assay: (§3) Trypanocidal activity against Trypanosoma cruzi Tulahuen amastigotes infected in BALB/C mouse bone marrow derived macrophages assessed as endocytic index at 800 uM treated for 24 hrs followed by compound washout measured after 48 hrs by immunofluorescence assay (reference value: 213.66 +/- 58.79); format: functional
Trypanosoma cruzi [8] = assay: Trypanostatic activity against Trypanosoma cruzi Tulahuen amastigotes infected in BALB/C mouse bone marrow derived macrophages assessed as formation of low electrodense structures in parasite cytoplasm at 20 uM after 24 hrs by transmission electron microscopic analysis; format: functional
Summary of the method: (§4)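 Bone marrow-derived macrophages were infected for 24 h, then exposed to 20 μM for 24 h or left untreated. Intracellular amastigote ultrastructure was examined by transmission electron microscopy, covering mitochondrion, nucleus, kinetoplast, flagellum, flagellar pocket, subpellicular microtubules and cytoplasmic structures.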

Trypanosoma cruzi [9] = assay: Trypanocidal activity against Trypanosoma cruzi Tulahuen trypomastigotes assessed as reduction in parasites after 24 to 48 hrs by trypan blue assay; format: functional
Summary of the method: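 Bloodstream trypomastigotes were incubated at 37 °C in culture medium alone or with increasing doses for 24, 48 and 72 h. Parasite death was scored as percentage by trypan blue exclusion. Results are means ± SD of three independent experiments.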

Trypanosoma cruzi [10] = assay: as §3, with “parasite infected macrophages” for “endocytic index”, “26.84” for “213.66”, “7.81%)” for “58.79)”; format: functional
Trypanosoma cruzi [11] = assay: Trypanocidal activity against Trypanosoma cruzi Tulahuen amastigotes infected in BALB/C mouse bone marrow derived macrophages assessed as endocytic index at 1500 uM treated for 24 hrs followed by compound washout measured after 48 hrs by immunofluorescence assay (reference value: 213.66 +/- 58.79); format: functional
Trypanosoma cruzi [12] = assay: Trypanocidal activity against Trypanosoma cruzi Tulahuen amastigotes infected in BALB/C mouse bone marrow derived macrophages assessed as reduction in parasite infected macrophages at 0.2 uM after 72 hrs by immunofluorescence assay relative to control; format: functional
Trypanosoma cruzi [13] = assay: Trypanocidal activity against Trypanosoma cruzi Tulahuen amastigotes infected in BALB/C mouse bone marrow derived macrophages assessed as endocytic index at 2000 uM treated for 24 hrs followed by compound washout measured after 48 hrs by immunofluorescence assay (reference value: 213.66 +/- 58.79); format: functional
[14] = Induction of apoptosis in BALB/C mouse BMDM assessed as cells with hypodiploid DNA content at 0.2 uM after 24 hrs by FITC/propidium iodide staining based flow cytometric analysis (reference value: 29.9%); format: functional
Trypanosoma cruzi [15] = assay: (§5) Trypanocidal activity against Trypanosoma cruzi Tulahuen amastigotes infected in BALB/C mouse bone marrow derived macrophages assessed as endocytic index at 1800 uM treated for 24 hrs followed by compound washout measured after 48 hrs by immunofluorescence assay (reference value: 213.66 +/- 58.79); format: functional
Trypanosoma cruzi [16] = assay: Trypanocidal activity against Trypanosoma cruzi Tulahuen amastigotes infected in BALB/C mouse bone marrow derived macrophages assessed as endocytic index at 0.2 uM treated for 24 hrs followed by compound washout measured after 48 hrs by immunofluorescence assay (reference value: 213.66 +/- 58.79); format: functional
Trypanosoma cruzi [17] = assay: Trypanocidal activity against Trypanosoma cruzi Tulahuen amastigote forms infected in BALB/C mouse bone marrow derived macrophages assessed as decrease in parasite growth at 200 uM after 72 hrs by immunofluorescence assay; format: functional; summary of the method: as §1
PBMC = assay: Cytotoxicity against human PBMC assessed as reduction in cell viability at 0.2 to 2000 uM after 24 hrs by trypan blue exclusion assay; format: cell-based
Summary of the method: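 Mammalian cells (human PBMC, Swan 71, Jurkat; bone marrow-derived macrophages; J774) were exposed to 3-HK at 0.2 to 2000 μM for 24 h. Viability was then scored by trypan blue exclusion.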

Trypanosoma cruzi [18] = assay: Induction of mitochondrial membrane potential in Trypanosoma cruzi Tulahuen trypomastigotes at 10 mM after 24 hrs by Rh123/PI staining-based flow cytometric analysis (reference value: 3.25 +/- 1.66%); format: functional; summary of the method: as §2
Trypanosoma cruzi [19] = assay: (§6) Trypanocidal activity against Trypanosoma cruzi Tulahuen amastigotes infected in BALB/C mouse bone marrow derived macrophages assessed as endocytic index at 400 uM treated for 24 hrs followed by compound washout measured after 48 hrs by immunofluorescence assay (reference value: 213.66 +/- 58.79); format: functional
Trypanosoma cruzi [20] = assay: Trypanocidal activity against Trypanosoma cruzi Tulahuen amastigotes infected in BALB/C mouse bone marrow derived macrophages assessed as decrease in intracellular parasite growth after 72 hrs by immunofluorescence assay; format: functional, cell-based; summary of the method: as §1
Trypanosoma cruzi [21] = assay: as §6, with “parasite infected macrophages” for “endocytic index”, “26.84” for “213.66”, “7.81%)” for “58.79)”; format: functional
Trypanosoma cruzi [22] = assay: Trypanostatic activity against Trypanosoma cruzi Tulahuen amastigotes infected in BALB/C mouse bone marrow derived macrophages assessed as kinetoplast structure disorganization at 20 uM after 24 hrs by transmission electron microscopic analysis; format: functional; summary of the method: as §4
[23] = Induction of apoptosis in BALB/C mouse BMDM assessed as cells with hypodiploid DNA content at 10000 uM after 24 hrs by FITC/propidium iodide staining based flow cytometric analysis (reference value: 29.9%); format: functional
Trypanosoma cruzi [24] = assay: as §5, with “parasite infected macrophages” for “endocytic index”, “26.84” for “213.66”, “7.81%)” for “58.79)”; format: functional
[25] = Induction of apoptosis in BALB/C mouse BMDM assessed as cells with hypodiploid DNA content at 2 uM after 24 hrs by FITC/propidium iodide staining based flow cytometric analysis (reference value: 29.9%); format: functional

For Nc1c(O)cccc1C(=O)C[C@H](N)C(=O)O, the Activity [1] was 30.9%, the “Ratio IC50” value (Trypanosoma cruzi [2]) was 6000 and the Activity (Trypanosoma cruzi [3]) was “Active”. For the same molecule, the IC50 (Trypanosoma cruzi [4]) was 0.2 µM, the Activity (Trypanosoma cruzi [5]) was 40.7% and the Activity [6] was 25.9%. The Activity (Trypanosoma cruzi [7]) was 99.39, the Activity (Trypanosoma cruzi [8]) was “Active” and the IC50 (Trypanosoma cruzi [9]) was 200 to 1200 µM. The Activity (Trypanosoma cruzi [10]) was 15.1%, the Activity (Trypanosoma cruzi [11]) was 124.36 and the inhibition at 0.2 µM (Trypanosoma cruzi [12]) was 59%. For the same molecule, the Activity (Trypanosoma cruzi [13]) was 104.34, the Activity [14] was 27.5% and the Activity (Trypanosoma cruzi [15]) was 110.69. The Activity (Trypanosoma cruzi [16]) was 67.61, the Activity (Trypanosoma cruzi [17]) was “Active” and the Activity (PBMC) was “Non-Toxic”. The Activity (Trypanosoma cruzi [18]) was 40%, the Activity (Trypanosoma cruzi [19]) was 89.81 and the Activity (Trypanosoma cruzi [20]) was “Dose-dependent effect”. For the same molecule, the Activity (Trypanosoma cruzi [21]) was 14.66%, the Activity (Trypanosoma cruzi [22]) was “Active” and the Activity [23] was 29.5%. It also gave an Activity (Trypanosoma cruzi [24]) of 14.32% and an Activity [25] of 28.2%.
